Reference: ChEMBL document CHEMBL1123490, “Synthesis and biological activities of oligo(8-bromoadenylates) as analogues of 5'-O-triphosphoadenylyl(2'----5')adenylyl(2'----5')adenosine” (J Med Chem, 1986)

Key:
[1] = molecular target: T1, 2-5A-dependent ribonuclease (Mus musculus, UniProt Q05921); experiment: (§1) Compound was tested for activation of RNase L by measuring concentration required for 50% inhibition of protein synthesis in mouse L cell extracts; format: cell-based
T1 sequence (Q05921 whole entry): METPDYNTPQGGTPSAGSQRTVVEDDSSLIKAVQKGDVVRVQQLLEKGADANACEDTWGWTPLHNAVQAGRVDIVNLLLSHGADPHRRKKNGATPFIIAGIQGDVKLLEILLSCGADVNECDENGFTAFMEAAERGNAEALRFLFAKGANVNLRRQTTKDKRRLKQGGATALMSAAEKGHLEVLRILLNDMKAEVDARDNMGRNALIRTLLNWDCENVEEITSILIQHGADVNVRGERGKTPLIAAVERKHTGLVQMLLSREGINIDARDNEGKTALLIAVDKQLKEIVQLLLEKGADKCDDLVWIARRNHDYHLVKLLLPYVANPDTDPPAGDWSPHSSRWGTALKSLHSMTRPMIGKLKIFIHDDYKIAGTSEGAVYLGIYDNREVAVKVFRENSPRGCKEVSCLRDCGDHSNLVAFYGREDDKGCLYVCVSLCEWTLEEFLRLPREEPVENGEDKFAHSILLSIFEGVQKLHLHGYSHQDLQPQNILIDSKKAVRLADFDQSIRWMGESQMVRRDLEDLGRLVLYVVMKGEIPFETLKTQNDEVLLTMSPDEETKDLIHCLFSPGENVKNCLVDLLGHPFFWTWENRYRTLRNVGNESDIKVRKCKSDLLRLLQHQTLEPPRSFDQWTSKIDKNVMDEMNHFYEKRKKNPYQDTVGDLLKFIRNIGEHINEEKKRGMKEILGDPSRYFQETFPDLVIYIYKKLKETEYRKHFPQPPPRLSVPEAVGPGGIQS

Mus musculus [2] = organism: Mus musculus; experiment: Compound measured for the stability in 20% mouse in L cell extracts in the presence of ATP at 220 min; format: functional, organism-based
Mus musculus [3] = organism: Mus musculus; experiment: Compound measured for the stability in 20% mouse in L cell extracts in the absence of ATP at 0 min; format: functional
Mus musculus [4] = organism: Mus musculus; experiment: Compound measured for the stability in 20% mouse in L cell extracts in the absence of ATP at 30 min; format: functional
Mus musculus [5] = organism: Mus musculus; experiment: Compound measured for the stability in 20% mouse in L cell extracts in the absence of ATP at 12 hr; format: functional
Mus musculus [6] = organism: Mus musculus; experiment: Compound measured for the stability in 20% mouse in L cell extracts in the absence of ATP at 150 min; format: functional
Mus musculus [7] = organism: Mus musculus; experiment: Compound measured for the stability in 20% mouse in L cell extracts in the presence of ATP at 12 hr; format: functional, organism-based
Mus musculus [8] = organism: Mus musculus; experiment: Compound measured for the stability in 20% mouse in L cell extracts in the presence of ATP at 75 min; format: functional, organism-based
Mus musculus [9] = organism: Mus musculus; experiment: Compound measured for the stability in 20% mouse in L cell extracts in the absence of ATP at 240 min; format: functional
Mus musculus [10] = organism: Mus musculus; experiment: Compound measured for the stability in 20% mouse in L cell extracts in the absence of ATP at 120 min; format: functional
Mus musculus [11] = organism: Mus musculus; experiment: Compound measured for the stability in 20% mouse in L cell extracts in the presence of ATP at 40 min; format: functional, organism-based
Mus musculus [12] = organism: Mus musculus; experiment: Compound measured for the stability in 20% mouse in L cell extracts in the absence of ATP at 90 min; format: functional
[13] = molecular target: T2, 2-5A-dependent ribonuclease (Mus musculus) (UniProt Q05921); experiment: as §1; format: cell-based
T2 sequence (whole entry): T1 sequence (Q05921 whole entry)
Method in brief: (§2)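 Cell-free translation was run in mouse L cell extract programmed with EMCV RNA, with creatine kinase, amino acids and [3H]leucine added. At set times, aliquots were spotted onto filter disks presoaked in 15% trichloroacetic acid to measure incorporation. The value is the concentration giving 50% inhibition of protein synthesis.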

Mus musculus [14] = organism: Mus musculus; experiment: Compound measured for the stability in 20% mouse in L cell extracts in the presence of ATP at 0 min; format: functional, organism-based
[15] = molecular target: T2, 2-5A-dependent ribonuclease (Mus musculus); experiment: Binding affinity against 2-5A-dependent RNase L in mouse L cell extracts using ppp5'A2p5'A2'p5'A3'[32P]pCp as a radioactive probe; format: cell-free
Method in brief: (§3)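 Crude mouse L cell extract served as the RNase L source, with ppp5'A2'p5'A2'p5'A3'[32P]p5'Cp as the radioactive probe, in a competition binding assay on nitrocellulose. The value is the analogue concentration giving 50% displacement of the probe from the endonuclease–nitrocellulose complex.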

Mus musculus [16] = organism: Mus musculus; experiment: Compound measured for the stability in 20% mouse in L cell extracts in the presence ot ATP at 40 min.; format: functional, organism-based
[17] = molecular target: T2, 2-5A-dependent ribonuclease (Mus musculus); experiment: Binding affinity against 2-5A-dependent RNase L in mouse L cell extract using ppp5'A2p5'A2'p5'A3'[32P]pCp as a radioactive probe; format: cell-free; method in brief: as §3
Mus musculus [18] = organism: Mus musculus; experiment: Compound measured for the stability in 20% mouse in L cell extracts in the presence ot ATP at 75 min; format: functional, organism-based
Mus musculus [19] = organism: Mus musculus; experiment: Compound measured for the stability in 20% mouse in L cell extracts in the absence ot ATP at 240 min; format: functional, organism-based
Mus musculus [20] = organism: Mus musculus; experiment: Compound measured for the stability in 20% mouse in L cell extracts in the absence ot ATP at 75 min; format: functional
Mus musculus [21] = organism: Mus musculus; experiment: Compound measured for the stability in 20% mouse in L cell extracts in the absence ot ATP at 12 hr; format: functional
Mus musculus [22] = organism: Mus musculus; experiment: Compound measured for the stability in 20% mouse in L cell extracts in the absence ot ATP at 0 min.; format: functional
Mus musculus [23] = organism: Mus musculus; experiment: Compound measured for the stability in 20% mouse in L cell extracts in the presence ot ATP at 12 hr; format: functional, organism-based
Mus musculus [24] = organism: Mus musculus; experiment: Compound measured for the stability in 20% mouse in L cell extracts in the presence ot ATP at 150 min; format: functional
Mus musculus [25] = organism: Mus musculus; experiment: Compound measured for the stability in 20% mouse in L cell extracts in the presence of ATP at 0 min.; format: functional, organism-based
Mus musculus [26] = organism: Mus musculus; experiment: Compound measured for the stability in 20% mouse in L cell extracts in the absence ot ATP at 150 min; format: functional
Mus musculus [27] = organism: Mus musculus; experiment: Compound measured for the stability in 20% mouse in L cell extracts in the absence ot ATP at 40 min.; format: functional, organism-based
[28] = molecular target: T1, 2-5A-dependent ribonuclease; experiment: (§4) compound was tested for activation of RNase L by measuring concentration required for 50% inhibition of protein synthesis in mouse L cell extracts; format: cell-based; method in brief: as §2
[29] = molecular target: T2, 2-5A-dependent ribonuclease (Mus musculus); experiment: as §4; format: cell-based; method in brief: as §2
Mus musculus [30] = organism: Mus musculus; experiment: Compound measured for the stability in 20% mouse in L cell extracts in the presence of ATP at 120 min; format: functional, organism-based

## Nc1ncnc2c1ncn2[C@@H]1O[C@H](CO[P@](=O)(O)O[C@@H]2[C@H](O)[C@@H](CO[P@](=O)(O)O[C@@H]3[C@H](O)[C@@H](CO[P@](=O)(O)O[P@@](=O)(O)OP(=O)(O)O)O[C@H]3n3cnc4c(N)ncnc43)O[C@H]2n2cnc3c(N)ncnc32)[C@@H](O)[C@H]1O
[1]
  IC50: 2.3 nM

## Nc1ncnc2c1nc(Br)n2[C@@H]1O[C@H](COP(=O)(O)O[C@@H]2[C@H](O)[C@@H](COP(=O)(O)O[C@@H]3[C@H](O)[C@@H](COP(=O)(O)OP(=O)(O)O)O[C@H]3n3c(Br)nc4c(N)ncnc43)O[C@H]2n2c(Br)nc3c(N)ncnc32)[C@@H](O)[C@H]1O
Mus musculus [2]
  Stability: 70%
Mus musculus [3]
  Stability: 100%
Mus musculus [4]
  Stability: 80%
Mus musculus [5]
  Stability: 0%
Mus musculus [6]
  Stability: 55%
[1]
  IC50: 46 nM
Mus musculus [7]
  Stability: 47%
Mus musculus [8]
  Stability: 71%
Mus musculus [9]
  Stability: 0%
Mus musculus [10]
  Stability: 67%
Mus musculus [11]
  Stability: 87%
Mus musculus [12]
  Stability: 70%
[13]
  Relative activity: 0.05
Mus musculus [14]
  Stability: 100%
[15]
  Activity: 3e-09
  Relative ability: 0.23

## Nc1ncnc2c1nc(Br)n2[C@@H]1O[C@H](COP(=O)(O)O[C@@H]2[C@H](O)[C@@H](COP(=O)(O)O[C@@H]3[C@H](O)[C@@H](COP(=O)(O)O)O[C@H]3n3c(Br)nc4c(N)ncnc43)O[C@H]2n2c(Br)nc3c(N)ncnc32)[C@@H](O)[C@H]1O
Mus musculus [16]
  Stability: 99%
[17]
  Relative ability: 0.035
Mus musculus [18]
  Stability: 89%
Mus musculus [19]
  Stability: 76%
Mus musculus [20]
  Stability: 82%
[1]
  IC50: 1000 nM
Mus musculus [21]
  Stability: 22%
Mus musculus [22]
  Stability: 100%
Mus musculus [23]
  Stability: 53%
Mus musculus [24]
  Stability: 84%
Mus musculus [25]
  Stability: 100%
Mus musculus [26]
  Stability: 77%
Mus musculus [27]
  Stability: 88%
[13]
  Relative activity: 0.0023
[15]
  Activity: 2e-08

## Nc1ncnc2c1nc(Br)n2[C@@H]1O[C@H](COP(=O)(O)O[C@@H]2[C@H](O)[C@@H](COP(=O)(O)O[C@@H]3[C@H](O)[C@@H](COP(=O)(O)O[C@@H]4[C@H](O)[C@@H](COP(=O)(O)O)O[C@H]4n4c(Br)nc5c(N)ncnc54)O[C@H]3n3c(Br)nc4c(N)ncnc43)O[C@H]2n2c(Br)nc3c(N)ncnc32)[C@@H](O)[C@H]1O
[28]
  IC50: 700 nM
[15]
  Activity: 4e-09
  Relative ability: 0.18
[29]
  Relative activity: 0.0033

## Nc1ncnc2c1nc(Br)n2[C@@H]1O[C@H](COP(=O)(O)O[C@@H]2[C@H](O)[C@@H](COP(=O)(O)O[C@@H]3[C@H](O)[C@@H](COP(=O)(O)OP(=O)(O)OP(=O)(O)O)O[C@H]3n3c(Br)nc4c(N)ncnc43)O[C@H]2n2c(Br)nc3c(N)ncnc32)[C@@H](O)[C@H]1O
[17]
  Activity: 8e-09
  Relative ability: 0.088
Mus musculus [2]
  Stability: 16%
Mus musculus [30]
  Stability: 36%
Mus musculus [3]
  Stability: 48%
[1]
  IC50: 150 nM
Mus musculus [7]
  Stability: 0%
Mus musculus [8]
  Stability: 46%
Mus musculus [11]
  Stability: 54%
Mus musculus [12]
  Stability: 3%
[13]
  Relative activity: 0.015
Mus musculus [14]
  Stability: 71%

## Nc1ncnc2c1nc(Br)n2[C@@H]1O[C@H](COP(=O)(O)O[C@@H]2[C@H](O)[C@@H](COP(=O)(O)O[C@@H]3[C@H](O)[C@@H](COP(=O)(O)O[C@@H]4[C@H](O)[C@@H](CO)O[C@H]4n4c(Br)nc5c(N)ncnc54)O[C@H]3n3c(Br)nc4c(N)ncnc43)O[C@H]2n2c(Br)nc3c(N)ncnc32)[C@@H](O)[C@H]1O
[28]
  IC50: > 200000 nM
[15]
  Activity: 3e-08
  Relative ability: 0.023
[29]
  Relative activity: < 1e-05

## Nc1ncnc2c1nc(Br)n2[C@@H]1O[C@H](COP(=O)(O)O[C@@H]2[C@H](O)[C@@H](COP(=O)(O)O[C@@H]3[C@H](O)[C@@H](CO)O[C@H]3n3c(Br)nc4c(N)ncnc43)O[C@H]2n2c(Br)nc3c(N)ncnc32)[C@@H](O)[C@H]1O
[28]
  IC50: > 50000 nM
[15]
  Activity: 6e-07
  Relative ability: 0.0012
[29]
  Relative activity: < 5e-05

## Nc1ncnc2c1nc(Br)n2[C@H]1O[C@@H](COP(=O)(O)O[C@H]2[C@@H](O)[C@H](COP(=O)(O)O[C@H]3[C@@H](O)[C@H](COP(=O)(O)O[C@H]4[C@@H](O)[C@H](COP(=O)(O)O[C@H]5[C@@H](O)[C@H](COP(=O)(O)O)O[C@@H]5n5c(Br)nc6c(N)ncnc65)O[C@@H]4n4c(Br)nc5c(N)ncnc54)O[C@@H]3n3c(Br)nc4c(N)ncnc43)O[C@@H]2n2c(Br)nc3c(N)ncnc32)[C@H](O)[C@@H]1O
[28]
  IC50: > 40000 nM
[15]
  Activity: 3e-09
  Relative ability: 0.23
[29]
  Relative activity: < 6e-05

## Nc1ncnc2c1ncn2[C@@H]1O[C@H](COP(=O)(O)O[C@@H]2[C@H](O)[C@@H](COP(=O)(O)O[C@@H]3[C@H](O)[C@@H](COP(=O)(O)OP(=O)(O)OP(=O)(O)O)O[C@H]3n3cnc4c(N)ncnc43)O[C@H]2n2cnc3c(N)ncnc32)[C@@H](O)[C@H]1O
[13]
  Relative activity: 1
